Assay results: ChEMBL document CHEMBL1127491, “Sulfinosine congeners: synthesis and antitumor activity in mice of certain N9-alkylpurines and purine ribonucleosides” (J Med Chem, 1994)

Columns and labels:
Mus musculus [1] = experiment: Maximum soluble dosage which induces toxicity in mice when administered intraperitoneally was determined; type: organism-based; conditions: in vivo, ip
In short: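 Drug was solubilized just before use and given as a single ip bolus at 0.01 mL/g, 24 h after ip inoculation of 1 x 10^6 L1210 cells in BD2F1 mice. This gave a dose 10 times the solubility (mg/mL) in mg/kg. Deaths were assigned to compound toxicity or leukemia by temporal pattern of death and necropsy findings.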

Mus musculus [2] = species: Mus musculus; experiment: Antileukemic activity in BD2F1 mice inoculated with 1 x 10E6 L1210 cells.; type: functional
In short: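 BD2F1 mice were inoculated ip on day 0 with 1 x 10^6 L1210 cells and given one ip bolus 24 h later (0.01 mL/g; water or Me2SO vehicle; dose 10x solubility in mg/mL, lowered if lethally toxic). Controls got saline. Six mice per group. %T/C = mean treated life span / mean control life span x 100, pooled over four studies with 10 controls each.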

L1210 = experiment: Percentage of viable L1210 leukemia cells killed by single treatment with the compound; type: ADME, cell-based; conditions: mouse

What does the source list for `CSc1nc(N)nc2c1ncn2[C@@H]1O[C@H](CO)[C@@H](O)[C@H]1O`?
Dosage (Mus musculus [1]): 37 mg/kg; T/C (Mus musculus [2]): 98%; Cells killed (L1210): 0%

For `C[S+]([O-])c1nc(N)nc2c1ncn2[C@H]1C[C@H](O)[C@@H](CO)O1` (stereo partly drawn), which Dosage (Mus musculus [1]) is on record?
The Dosage was 800 mg/kg.

`CCCCCn1cnc2c([S+](N)[O-])nc(N)nc21` (stereo not drawn) was tested. Which Dosage (Mus musculus [1]) did it give?
The Dosage was 106 mg/kg.

What about the T/C (Mus musculus [2]) of the same compound?
Its T/C is 117%.

And the Cells killed (L1210)?
The Cells killed was 72%.

With `CCCCCCn1cnc2c(S)nc(N)nc21` as the compound, how does the Dosage (Mus musculus [1]) read?
Its Dosage is 110 mg/kg.

What about the T/C (Mus musculus [2]) of the same compound?
Its T/C is 118%.

What about the Cells killed (L1210) of the same compound?
The Cells killed was 72%.

`CSc1nc(N)nc2c1ncn2[C@H]1C[C@H](O)[C@@H](CO)O1` was tested. Which Dosage (Mus musculus [1]) did it give?
The Dosage was 800 mg/kg.

How did the Dosage (Mus musculus [1]) turn out when `Nc1nc([S+](N)[O-])c2ncn(C3O[C@H](CO)[C@@H](O)[C@H]3O)c2n1` (stereo partly drawn) was run?
Its Dosage is 173 mg/kg.

What about the T/C (Mus musculus [2]) of the same compound?
The T/C was 167%.

And the Cells killed (L1210)?
The Cells killed was 99.8%.

With `Nc1nc([S+](N)[O-])c2ncn(CCCCCCO)c2n1` (stereo not drawn) as the compound, how does the Dosage (Mus musculus [1]) read?
Its Dosage is 39 mg/kg.

And the T/C (Mus musculus [2])?
The T/C was 139%.

And the Cells killed (L1210)?
The Cells killed was 96%.

For `C[S+]([O-])c1nc(N)nc2c1ncn2C1O[C@H](CO)[C@@H](O)[C@H]1O` (stereo partly drawn), which Dosage (Mus musculus [1]) is on record?
The Dosage was 480 mg/kg.

And the T/C (Mus musculus [2])?
Its T/C is 114%.

And the Cells killed (L1210)?
Its Cells killed is 71%.

How did the Dosage (Mus musculus [1]) turn out when `CS(=O)(=O)c1nc(N)nc2c1ncn2[C@H]1C[C@H](O)[C@@H](CO)O1` was run?
Its Dosage is 800 mg/kg.

What does the source list for `CCCCCn1cnc2c(S)ncnc21`?
Dosage (Mus musculus [1]): 41 mg/kg; T/C (Mus musculus [2]): 141%; Cells killed (L1210): 91%

Which Dosage (Mus musculus [1]) does the source give for `CCCCCCn1cnc2c([S+](N)[O-])ncnc21` (stereo not drawn) here?
Its Dosage is 800 mg/kg.

How did the Dosage (Mus musculus [1]) turn out when `CCCCCCn1cnc2c(SN)ncnc21` was run?
The Dosage was 410 mg/kg.

What about the T/C (Mus musculus [2]) of the same compound?
Its T/C is 116%.

And the Cells killed (L1210)?
Its Cells killed is 75%.

How did the Dosage (Mus musculus [1]) turn out when `CCCCCn1cnc2c(SN)nc(N)nc21` was run?
Its Dosage is 47 mg/kg.

What about the T/C (Mus musculus [2]) of the same compound?
Its T/C is 118%.

What about the Cells killed (L1210) of the same compound?
The Cells killed was 70%.

Which results are given for `Nc1nc(S(=O)(=O)Cc2ccccc2)c2ncn(C3O[C@H](CO)[C@@H](O)[C@H]3O)c2n1` (stereo partly drawn)?
Dosage (Mus musculus [1]): 104 mg/kg; T/C (Mus musculus [2]): 115%; Cells killed (L1210): 76%

For `CCCCCCn1cnc2c(SN)nc(N)nc21`, which Dosage (Mus musculus [1]) is on record?
Its Dosage is 105 mg/kg.

What about the T/C (Mus musculus [2]) of the same compound?
Its T/C is 119%.

What about the Cells killed (L1210) of the same compound?
Its Cells killed is 87%.

`CCCCCn1cnc2c([S+](N)[O-])ncnc21` (stereo not drawn) was tested. Which Dosage (Mus musculus [1]) did it give?
Its Dosage is 480 mg/kg.

What about the T/C (Mus musculus [2]) of the same compound?
Its T/C is 134%.

And the Cells killed (L1210)?
Its Cells killed is 90%.

Which results are given for `Nc1nc([S+]([O-])Cc2ccccc2)c2ncn(C3O[C@H](CO)[C@@H](O)[C@H]3O)c2n1` (stereo partly drawn)?
Dosage (Mus musculus [1]): 37 mg/kg; T/C (Mus musculus [2]): 137%; Cells killed (L1210): 97%

How did the Dosage (Mus musculus [1]) turn out when `NSc1nc(N)nc2c1ncn2C1O[C@H](CO)[C@@H](O)[C@H]1O` (stereo partly drawn) was run?
The Dosage was 22 mg/kg.

And the T/C (Mus musculus [2])?
The T/C was 170%.

And the Cells killed (L1210)?
The Cells killed was 99.8%.

For `CCCCCCn1cnc2c(S)ncnc21`, which Dosage (Mus musculus [1]) is on record?
Its Dosage is 44 mg/kg.

And the T/C (Mus musculus [2])?
The T/C was 147%.

What about the Cells killed (L1210) of the same compound?
Its Cells killed is 87%.

How did the Dosage (Mus musculus [1]) turn out when `CCCCCn1cnc2c(S)nc(N)nc21` was run?
The Dosage was 40 mg/kg.

What about the T/C (Mus musculus [2]) of the same compound?
The T/C was 149%.

And the Cells killed (L1210)?
Its Cells killed is 92%.

With `CCCCCCn1cnc2c([S+](N)[O-])nc(N)nc21` (stereo not drawn) as the compound, how does the Dosage (Mus musculus [1]) read?
The Dosage was 460 mg/kg.

And the T/C (Mus musculus [2])?
Its T/C is 121%.

What about the Cells killed (L1210) of the same compound?
The Cells killed was 93%.

How did the Dosage (Mus musculus [1]) turn out when `CS(=O)(=O)c1nc(N)nc2c1ncn2C1O[C@H](CO)[C@@H](O)[C@H]1O` (stereo partly drawn) was run?
Its Dosage is 104 mg/kg.

And the T/C (Mus musculus [2])?
Its T/C is 96%.

What about the Cells killed (L1210) of the same compound?
The Cells killed was 0%.
